{
  "source": "paper PMC9828441",
  "about": "(Acta Biochimica et Biophysica Sinica, 2022)",
  "system": "PC9 cells",
  "experiment": "Cell cycle by PI staining flow cytometry",
  "assay_type": "cell-based, human",
  "conditions": "PC9, 24 h",
  "summary_of_the_method": "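Cells in RPMI 1640 with 10% FBS (37°C, 5% CO2) were seeded in 6-well plates at 20–25% confluence and exposed to graded test compound or a reference EGFR inhibitor for 24 h. They were then fixed in 70% ethanol for 24 h at 4°C, washed twice in PBS, treated with RNase A at 37°C for 30 min and stained with PI (50 μg/mL) for 10 min. DNA content was read by flow cytometry.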",
  "data": [
    {"compound": "COc1cc2ncnc(Nc3ccc(F)c(Cl)c3)c2cc1OCCCN1CCOCC1", "note": "[gefitinib]", "values": [
      {"measurement": "cell cycle arrest", "result": "arrested only PC9 (EGFR L858R+) cells at G0/G1 phase"}
    ]}
  ]
}
